The record followed here is PMC2606940 (The Journal of General Physiology, 2009).

The target of experiment [1] is T1, CLC-0 E166V mutant (Torpedo marmorata, UniProt P21564, C212S/E166V).
T1 sequence (P21564 1-805 E166V/C212S): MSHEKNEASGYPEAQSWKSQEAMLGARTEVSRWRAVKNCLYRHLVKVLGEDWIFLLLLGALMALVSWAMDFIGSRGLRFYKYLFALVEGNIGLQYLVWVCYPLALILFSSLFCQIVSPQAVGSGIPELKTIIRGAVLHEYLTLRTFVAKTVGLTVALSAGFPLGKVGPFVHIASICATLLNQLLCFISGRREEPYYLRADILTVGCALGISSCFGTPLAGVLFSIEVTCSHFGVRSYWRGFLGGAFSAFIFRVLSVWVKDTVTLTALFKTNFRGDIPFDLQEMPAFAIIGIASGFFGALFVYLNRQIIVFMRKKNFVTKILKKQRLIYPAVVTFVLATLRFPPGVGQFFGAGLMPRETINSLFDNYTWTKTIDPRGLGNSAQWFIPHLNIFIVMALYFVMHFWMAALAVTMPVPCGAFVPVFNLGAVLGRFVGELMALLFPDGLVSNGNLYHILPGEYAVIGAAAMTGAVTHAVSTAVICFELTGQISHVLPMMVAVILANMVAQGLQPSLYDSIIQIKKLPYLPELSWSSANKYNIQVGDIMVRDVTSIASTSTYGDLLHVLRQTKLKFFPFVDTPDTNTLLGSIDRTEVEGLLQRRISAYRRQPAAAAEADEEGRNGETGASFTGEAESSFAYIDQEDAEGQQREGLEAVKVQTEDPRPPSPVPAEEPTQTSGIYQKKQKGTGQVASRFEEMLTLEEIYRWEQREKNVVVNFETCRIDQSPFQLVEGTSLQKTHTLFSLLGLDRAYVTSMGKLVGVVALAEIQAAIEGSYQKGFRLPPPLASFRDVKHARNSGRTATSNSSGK
Type of experiment: cell-based. The following applies: read-out: Apparent affinity (K1/2). In short, it runs like this: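 CLC-0 mutants in the C212S background were transfected into HEK293 cells with lipofectamine and recorded 1–3 d later as excised inside-out patches. Both sides held 130 mM NaCl, 5 mM MgCl2, 10 mM HEPES and 1 mM EGTA, pH 7.4. CPA was perfused continuously onto the cytoplasmic face. Steady-state current over the last 10 ms was normalized to bracketing blocker-free controls and fitted to a Langmuir function for K1/2. Values are mean ± SEM of ~4–6 patches.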

Experiment [2] deals with T2, CLC-0 E166C/E127Q/K519M mutant (Torpedo marmorata, UniProt P21564, C212S/E127Q/E166C/K519M).
T2 sequence (P21564 1-805 E127Q/E166C/C212S/K519M): T1 sequence (P21564 1-805 E166V/C212S) with E127Q, V166C, K519M
Format: cell-based. The following applies: for IC50: read-out: Apparent affinity (K1/2). In short, it runs like this:
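CLC-0 mutants (C212S background) were lipofectamine-transfected into HEK293 cells and recorded 1–3 d later from inside-out patches. Pipette and bath contained 130 mM NaCl, 5 MgCl2, 10 HEPES and 1 EGTA (pH 7.4). Test compound was perfused onto the cytoplasmic side. A +80 mV prepulse preceded steps to steady state. The last-10-ms current was normalized to bracketing blocker-free controls and fitted to a Langmuir function for K1/2.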

Numbering of substitutions follows the chain as printed. Like-named read-outs stand apart in the source and are kept apart here.

For the compound `O=C(O)COc1ccc(Cl)cc1` [CPA, p-chlorophenoxy acetate], the IC50 stood at 676 ± 78 µM in experiment [1] (−40 mV); 373 ± 37 µM in experiment [1] (−60 mV); 198 ± 15 µM in experiment [1] (−80 mV); 113 ± 10 µM in experiment [1] (−100 mV); 65 ± 7 µM in experiment [1] (−120 mV); 40 ± 4 µM in experiment [1] (−140 mV). Besides, the IC50 came to 26 ± 3 µM in experiment [1] (−160 mV); 457 ± 30 µM in experiment [2] (−40 mV); 240 ± 13 µM in experiment [2] (−60 mV); 132 ± 6 µM in experiment [2] (−80 mV); 75 ± 3 µM in experiment [2] (−100 mV); 47 ± 3 µM in experiment [2] (−120 mV). In addition, the values for the IC50 in experiment [2] (−140 mV) and in experiment [2] (−160 mV) were 31 ± 2 µM and 22 ± 2 µM, respectively. The apparent koff in experiment [2] (−160 mV) worked out at 11.4 s⁻¹. For the same compound, the apparent kon in experiment [2] (−160 mV) is 460000 M⁻¹ s⁻¹.
On to `CCCCCCCC(=O)O` [octanoate], for which the IC50 is 231 ± 14 µM in experiment [1] (−40 mV); 126 ± 6.5 µM in experiment [1] (−60 mV); 67.2 ± 3.7 µM in experiment [1] (−80 mV); 35.3 ± 2.8 µM in experiment [1] (−100 mV); 18.4 ± 1.5 µM in experiment [1] (−120 mV); 10.2 ± 0.8 µM in experiment [1] (−140 mV). For the same compound, the IC50 in experiment [1] (−160 mV) was found to be 6 ± 0.4 µM.
